Data published in ChEMBL document CHEMBL3271938, “Podophyllotoxin analogs. 1. Synthesis and biological evaluation of certain trans-2-aryl-trans-6-hydroxymethyl-3-cyclohexenecarboxylic acid gamma-lactones as antimitotic agents” (1976).

How the values were obtained:
Tubulin (Bos taurus) [1] = biological target: T1, Tubulin (Bos taurus) (UniProt Q6B856+Q862L2+Q862F3); experiment: Displacement of [3H]colchicine from bovine brain tubulin at 100 uM after 90 mins by liquid scintillation counting in presence of 10 uM [3H]colchicine
Tubulin (Bos taurus) [2] = biological target: T1, Tubulin (Bos taurus); experiment: Displacement of [3H]colchicine from bovine brain tubulin at 40 uM after 90 mins by liquid scintillation counting in presence of 10 uM [3H]colchicine
Tubulin (Bos taurus) [3] = biological target: T1, Tubulin (Bos taurus); experiment: Displacement of [3H]colchicine from bovine brain tubulin at 10 uM after 90 mins by liquid scintillation counting in presence of 10 uM [3H]colchicine
Tubulin (Bos taurus) [4] = biological target: T1, Tubulin (Bos taurus); experiment: Displacement of [3H]colchicine from bovine brain tubulin at 60 uM after 90 mins by liquid scintillation counting in presence of 10 uM [3H]colchicine
P815 [5] = experiment: Inhibition of colony formation in mouse P815 cells assessed as percentage of colony forming cell at 50 uM after 7 days by microscopic analysis relative to control; assay type: functional; design: scale not given: the % may be the effect or the level left
Summary of the method: (§1)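 P-815 mastocytoma cells, passaged in vitro, plated at 1 × 10^3 cells in 1.0 ml of 0.3% agar. Medium was McCoy's 5A with supplements, 10^-4 M dithiothreitol, 10% fetal calf and 5% horse serum. Compound came from a 1 mM stock in Me2SO/EtOH saline, diluted serially 1:10. Incubated 7 days at 37°C under 12% CO2/8% O2; colonies counted microscopically as % of control.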

P815 [6] = experiment: Inhibition of colony formation in mouse P815 cells assessed as percentage of colony forming cell at 0.5 uM after 7 days by microscopic analysis relative to control; assay type: functional; design: scale not given: the % may be the effect or the level left; summary of the method: as §1
[7] = Inhibition of colony formation in BDF1 mouse bone marrow cells assessed as percentage of colony forming cell at 50 uM after 7 days by microscopic analysis relative to control; assay type: functional; design: scale not given: the % may be the effect or the level left
Summary of the method: as §1, with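 “Femoral marrow from female BDF1 mice (8-12 weeks) was dispersed and” for “P-815 mastocytoma cells, passaged in vitro, plated at”, “10^5” for “10^3”, “cells plated” for “cells”, “serum, plus L-cell CSF.” for “serum.”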

P815 [8] = experiment: Inhibition of colony formation in mouse P815 cells assessed as percentage of colony forming cell at 5 uM after 7 days by microscopic analysis relative to control; assay type: functional; design: scale not given: the % may be the effect or the level left; summary of the method: as §1
[9] = Inhibition of colony formation in BDF1 mouse bone marrow cells assessed as percentage of colony forming cell at 5 uM after 7 days by microscopic analysis relative to control; assay type: functional; design: scale not given: the % may be the effect or the level left
Summary of the method: as §1, with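 “Femoral marrow from female BDF1 mice (8-12 weeks) was dispersed and” for “P-815 mastocytoma cells, passaged in vitro, plated at”, “10^5” for “10^3”, “cells plated” for “cells”, “serum, plus L-cell CSF.” for “serum.”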

[10] = Inhibition of colony formation in BDF1 mouse bone marrow cells assessed as percentage of colony forming cell at 0.5 uM after 7 days by microscopic analysis relative to control; assay type: functional; design: scale not given: the % may be the effect or the level left
Summary of the method: as §1, with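 “Femoral marrow from female BDF1 mice (8-12 weeks) was dispersed and” for “P-815 mastocytoma cells, passaged in vitro, plated at”, “10^5” for “10^3”, “cells plated” for “cells”, “serum, plus L-cell CSF.” for “serum.”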

Tubulin (Bos taurus) [11] = biological target: T1, Tubulin (Bos taurus); experiment: Displacement of [3H]colchicine from bovine brain tubulin at 20 uM after 90 mins by liquid scintillation counting in presence of […]
Tubulin (Bos taurus) [12] = biological target: T1, Tubulin (Bos taurus); experiment: Displacement of [3H]colchicine from bovine brain tubulin at 200 uM after 90 mins by liquid scintillation counting in presence of 10 uM [3H]colchicine
Tubulin (Bos taurus) [13] = biological target: T1, Tubulin (Bos taurus); experiment: Displacement of [3H]colchicine from bovine brain tubulin at 50 uM after 90 mins by liquid scintillation counting in presence of 10 uM [3H]colchicine
P815 [14] = experiment: Inhibition of colony formation in mouse P815 cells assessed as percentage of colony forming cell at 5 nM after 7 days by microscopic analysis relative to control; assay type: functional; design: scale not given: the % may be the effect or the level left; summary of the method: as §1
[15] = Inhibition of colony formation in BDF1 mouse bone marrow cells assessed as percentage of colony forming cell at 5 nM after 7 days by microscopic analysis relative to control; assay type: functional; design: scale not given: the % may be the effect or the level left
Summary of the method: as §1, with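 “Femoral marrow from female BDF1 mice (8-12 weeks) was dispersed and” for “P-815 mastocytoma cells, passaged in vitro, plated at”, “10^5” for “10^3”, “cells plated” for “cells”, “serum, plus L-cell CSF.” for “serum.”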

[16] = Inhibition of colony formation in BDF1 mouse bone marrow cells assessed as percentage of colony forming cell at 50 nM after 7 days by microscopic analysis relative to control; assay type: functional; design: scale not given: the % may be the effect or the level left
Summary of the method: as §1, with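 “Femoral marrow from female BDF1 mice (8-12 weeks) was dispersed and” for “P-815 mastocytoma cells, passaged in vitro, plated at”, “10^5” for “10^3”, “cells plated” for “cells”, “serum, plus L-cell CSF.” for “serum.”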

P815 [17] = experiment: Inhibition of colony formation in mouse P815 cells assessed as percentage of colony forming cell at 50 nM after 7 days by microscopic analysis relative to control; assay type: functional; design: scale not given: the % may be the effect or the level left; summary of the method: as §1

SMILES | Activity (Tubulin (Bos taurus) [1]) [cpm] | Activity (Tubulin (Bos taurus) [2]) [cpm] | Activity (Tubulin (Bos taurus) [3]) [cpm] | Activity (Tubulin (Bos taurus) [4]) [cpm] | Activity (P815 [5]) [%] | Activity (P815 [6]) [%] | Activity [7] [%] | Activity (P815 [8]) [%] | Activity [9] [%] | Activity [10] [%] | Activity (Tubulin (Bos taurus) [11]) [cpm] | Activity (Tubulin (Bos taurus) [12]) [cpm] | Activity (Tubulin (Bos taurus) [13]) [cpm] | Activity (P815 [14]) [%] | Activity [15] [%] | Activity [16] [%] | Activity (P815 [17]) [%]
O=C1OC[C@H]2[C@@H]1CC=C[C@@H]2c1ccccc1 (relative stereo) | 13100 | 14800 | 15800 | 5380 | – | – | – | – | – | – | – | – | – | – | – | – | –
COc1cc([C@H]2C=CC[C@@H]3C(=O)OC[C@@H]32)cc(OC)c1OC (relative stereo) | 18200 | 11600 | 18500 | 18400 | 178 | 81 | 55 | 89 | 73 | 75 | – | – | – | – | – | – | –
O=C1OC[C@H]2[C@@H]1CC=C[C@@H]2c1ccc2c(c1)OCO2 | 17000 | 16700 | 19000 | 17000 | 106 | 71 | 121 | 98 | 105 | 103 | – | – | – | – | – | – | –
O=C1OC[C@H]2CC=C[C@H](c3ccc4c(c3)OCO4)[C@@H]12 | 12400 | 17600 | 17600 | 17300 | 138 | 89 | 115 | 112 | 105 | 97 | – | – | – | – | – | – | –
O=C1OC[C@H]2CC=CC[C@@H]12 | 14100 | 16800 | 15800 | 15900 | 111 | 93 | 114 | 69 | 103 | 106 | – | – | – | – | – | – | –
O=C1OC[C@H]2CC=C[C@H](c3ccccc3)[C@H]12 | 15500 | 15600 | 12200 | 18500 | 93 | 74 | 107 | 75 | 95 | 96 | – | – | – | – | – | – | –
O=C1OC[C@H]2CC=CC[C@H]12 | 14700 | 14900 | 15500 | 15200 | 112 | 102 | 106 | 95 | 91 | 102 | – | – | – | – | – | – | –
COc1cc([C@H]2C=CC[C@@H]3C(=O)OC[C@H]32)cc(OC)c1OC | 11500 | – | – | – | 109 | 89 | 135 | 95 | 74 | 90 | 9070 | 8690 | 11900 | – | – | – | –
COc1cc([C@@H]2c3cc4c(cc3[C@H](O)[C@H]3COC(=O)[C@H]23)OCO4)cc(OC)c1OC [PODOFILOX] | – | – | – | – | – | 0 | – | – | – | 0 | – | – | – | 91 | 95 | 1 | 0
O=C1OC[C@H]2CC=C[C@H](c3ccccc3)[C@@H]12 (relative stereo) | 13600 | 12300 | 1320 | 13900 | – | – | – | – | – | – | – | – | – | – | – | – | –
O=C1OC[C@@H]2[C@@H]1CC=C[C@@H]2c1ccc2c(c1)OCO2 | 16700 | 16700 | 17400 | 15600 | 169 | 100 | 166 | 61 | 135 | 104 | – | – | – | – | – | – | –
O=C1OC[C@H]2CC=C[C@H](c3ccc4c(c3)OCO4)[C@H]12 | 19600 | 20100 | 16000 | 18200 | 143 | 101 | 170 | 86 | 143 | 87 | – | – | – | – | – | – | –
COc1cc([C@H]2C=CC[C@@H]3COC(=O)[C@H]32)cc(OC)c1OC (relative stereo) | 15200 | 15500 | 17000 | 14600 | 9 | 84 | 75 | 42 | 105 | 35 | – | – | – | – | – | – | –
